Compound activity deposited in PubChem by several laboratories.
Sampled rows, rich in hits. Any-hit rate of the full collection: about 11%.
SF-1 act: activators of human SF-1, primary screen, cell-based, CHO-K1, Gal4-SF-1 LBD, luciferase luminescence | AID 522, 2006 | 1.9% of 65,000 active | activation, % at 10 µM | CHO-K1 Gal4-SF-1 LBD luciferase reporter; % increase over DMSO SF-1-specific signal;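 active = activation above the mean activation of all tested compounds plus 3 SD, cut at about 50% in these data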
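Test system: CHO-K1 cells co-transfected with Gal4 DBD–human SF-1 LBD, 5xGal4 luciferase reporter. Quantity: 4,000 cells per well. Compound: 10 µM only. Incubation: compound added 1 h post-seeding, 20 h exposure at 37 °C, 5% CO2. Detection: SteadyLite luciferase luminescence. Replication: one test per compound.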
RORa activator: activators of orphan receptor RORA, primary screen, cell-based, luminescence. activation, % at 10 µM. CHO-K1 Gal4-RORA LBD luciferase reporter; percent increase over mock-subtracted basal signal. 1.5% of 65,000 active. AID 560, 2006;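 active = activation above the mean of all tested compounds plus 3 SD, cut at about 49% in these data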;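 also: 0% = DMSO-treated RORA cells and 100% = added signal equal to DMSO minus mock-transfected cells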
M1 ag: M1 muscarinic receptor agonists, primary screen, CHO-M1 cells, Fluo-4 calcium, agonist mode; Muscarinic acetylcholine receptor M1; Fluo-4 calcium fluorescence; active compounds read high; B-score at 10 µM; 3% of 64,000 active; AID 626, 2007;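 active = fluorescence rise, raw or as B-score row- and column-corrected plate score, outside the 99.7% band of its plate's samples, either direction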
M1 antag: antagonists of rat M1 muscarinic receptor | Muscarinic acetylcholine receptor M1 (Rattus norvegicus), P08482 | CHO-M1 cells, Fluo-4 calcium, ACh EC80 antagonist mode; active compounds read low | B-score at 10 µM | 3.4% of 64,000 active | AID 628, 2007;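 active = calcium fluorescence response, raw or row-and-column corrected B-score, differing from the plate sample mean either way at a set confidence level, mostly lower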
D1 mod: D1 CRE-luciferase signal change, two-sided – cell-based, HEK293 D1, dopamine EC30, D1 allosteric modulator project, primary screen. dopamine EC30 potentiation; actives deviate in either direction. D(1A) dopamine receptor (Homo sapiens), P21728. 5.9% of 58,000 active. B-score at 10 µM;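 active = luminescence count or its row- and column-corrected plate score outside the 99.7% band of the plate's sample wells, on either side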
Target sequence (P21728 whole entry, looked up): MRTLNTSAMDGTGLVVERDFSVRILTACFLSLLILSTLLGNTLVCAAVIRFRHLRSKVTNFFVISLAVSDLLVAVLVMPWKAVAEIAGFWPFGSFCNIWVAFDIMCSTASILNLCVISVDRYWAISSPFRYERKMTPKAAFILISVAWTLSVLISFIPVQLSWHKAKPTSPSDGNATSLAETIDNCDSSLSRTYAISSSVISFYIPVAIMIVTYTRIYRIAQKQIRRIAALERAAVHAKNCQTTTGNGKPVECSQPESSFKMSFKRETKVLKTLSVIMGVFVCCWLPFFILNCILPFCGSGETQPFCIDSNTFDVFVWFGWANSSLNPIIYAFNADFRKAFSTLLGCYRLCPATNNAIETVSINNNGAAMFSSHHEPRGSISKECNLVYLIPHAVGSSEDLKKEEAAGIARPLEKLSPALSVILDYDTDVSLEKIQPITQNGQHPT
Htt clearance: clearance of mutant huntingtin inclusions, primary screen, imaging, HeLa Exon1htt(103Q)mCFP, confocal imaging. aggregate imaging; zero = plate's median compound well. inhibition, % at 1.5 µM. 0.42% of 47,000 active. AID 853, 2007;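 active = inhibition of aggregate fluorescence above about 70%, also judged a hit by eye on the cell image, limit read from the data, passing the limit was not always enough; inconclusive = no rule stated for this call; inactive = not judged a hit on image review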;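 also: cells exposed to compound for three days before fixation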
M1 ag confirm: rat M1 muscarinic receptor agonists, confirmation, CHO-M1 cells, Fluo-4 calcium, duplicate retest | fluorescence change (max-min) at 10 µM | AID 1488, 2009 | 19% of 1,700 active | shares compounds with M1 ag | Fluo-4 calcium fluorescence, agonist mode; actives lie on both sides;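 active = fluorescence change differs from the solvent-only DMSO control mean at a set confidence level in both duplicate runs; inconclusive = differs from solvent-only control mean in just one of two runs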;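 also: an EC20 dose of acetylcholine follows compound addition during the same imaging run; raw fluorescence intensity difference in instrument units with no normalization to controls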
M4 agonist ctr: agonist activity at rat M4 receptor, confirmation, counter-screen for M1 allosteric modulator project, cell-based, agonist mode | shares compounds with M1 ag | CHO M4/Gqi5 cells, Fluo-4 calcium fluorescence; actives lie on both sides | fluorescence change (max-min) at 10 µM | 9% of 1,700 active;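 active = fluorescence change differing from the plate's solvent-only control wells at 99.7% confidence in both duplicates, whether higher or lower; inconclusive = differs from solvent controls in only one of two duplicates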
* hit, by the source's call; i = inactive; ? = inconclusive; · = no result given.

SMILES	SF-1 act	RORa activator	M1 ag	M1 antag	D1 mod	Htt clearance	M1 ag confirm	M4 agonist ctr
O=C(Nc1ccccc1F)c1ccc2nc(N3C(=O)CCC3=O)sc2c1	·	·	·	·	·	-1	·	·
CCOc1ccc2nc(N3CCC(C(=O)N4CCN(C(=O)c5ccco5)CC4)CC3)sc2c1	18	16	2.8*	-0.37	-0.48	·	?	-38
CCOc1ccc(S(=O)(=O)N(C)CCO)cc1-c1nc2c(C(C)(C)C)nn(C)c2c(=O)[nH]1	-3	-22	5.6*	-1.8	·	19	-13	-33
CCOC(=O)C1CCCN(CC(=O)NC2=Nc3ccccc3N=C(C)C2c2ccccc2)C1 (centres undefined)	-16	4	7.4*	0.41	-1.8	26	-31*	-50
CCCN1C2=NCCN2c2cc(C)c(C)cc21	15	-9	-0.88	-0.023	-1.7	-30	·	·
O=C1c2oc3ccccc3c(=O)c2C(c2ccc(Cl)cc2)N1c1ncccn1 (centres undefined)	1	-5	-0.03	0.031	-0.013	·	·	·
O=C1CCCC2=C1C(c1ccsc1)CC(=O)N2c1ccccc1 (centres undefined)	18	-9	0.65	-0.045	-0.49	23	·	·
Cn1c(=O)n(C)c2cc(S(=O)(=O)NCCc3ccccc3)ccc21	6	-5	-3*	-0.25	-0.42	·	-16	?
Cc1ccc(SC/C(O)=C(\C#N)c2nc3ccccc3s2)cc1	-12	9	3.3*	-2.4	-1.6	-25	-3.5	13
CN(C)S(=O)(=O)CC12CCC(CC1=O)C2(C)C (centres undefined)	-8	-3	-0.031	0.28	-0.028	27	·	·
CCOC(=O)c1cc2c(=O)n(C)c3ccccc3c2s1	-4	-1	·	·	0.59	·	·	·
O=S(=O)(NCCCCCNS(=O)(=O)c1ccccc1)c1ccccc1	4	7	-1.7*	-1.3	1.2	·	16	-6.8
NC1=CC(=O)c2cccc3cccc1c23	-19	-20	53*	-0.76	-0.029	·	371*	440*
O=C(O)c1cnn(-c2ccccc2)c1-c1ccccc1	·	·	·	·	·	-5	·	·
CC(C)c1nnc(N2C(=O)c3oc4ccccc4c(=O)c3C2c2ccco2)s1 (centres undefined)	-24	4	-0.21	-0.53	-0.42	·	·	·
N#CC(c1ccc(O)cc1)N1CCOCC1 (centres undefined)	·	·	·	·	·	-80	·	·
CCC(C)NC(=O)CSC1=Nc2ccccc2C2=NC(CC(=O)NCc3ccccc3)C(=O)N12 (centres undefined)	7	0	0.36	0.45	0.16	-77	·	·
Cc1cc(N2CCN(c3nc4ccccc4s3)CC2)n2ncnc2n1	-55	-75	3.6*	-1.4	-2.3	51	8.4	?
COC(=O)c1ccc(CSc2nnc(-c3ccncc3)n2Cc2ccccc2)o1	18	6	-0.26	-0.12	1.9	·	·	·
O=C(Cc1ccccc1F)Nc1nc(-c2cccs2)cs1	46	10	-0.17	-1	0.31	-17	·	·
O=C(NCc1cccs1)Nc1ccc2c(c1)OCO2	41	34	3.1*	0.11	0.021	56	?	-52
c1ccc(C2Nc3ccccc3-c3nc4ccccc4n32)cc1 (centres undefined)	·	·	·	·	·	31	·	·
O=C(c1ccco1)N1CCN(c2ncnc3c2oc2ccccc23)CC1	22	34	14*	-1.3	·	·	-13	-26
CCOC(=O)c1ccc(NC(=O)C2(c3ccccc3)CCOCC2)cc1	·	·	·	·	·	40	·	·
CC1CCCN(C/C(O)=C(\C#N)c2nc3ccccc3[nH]2)C1 (centres undefined)	-10	8	5.4*	-4.2*	0.04	·	?	-28
SMILES	SF-1 act	RORa activator	M1 ag	M1 antag	D1 mod	Htt clearance	M1 ag confirm	M4 agonist ctr
COC(=O)c1cc(OC)c(OC)cc1NC(=O)c1cc(C)on1	-11	-12	0.53	0.062	·	-40	·	·
O=C(Nc1cccc(C(F)(F)F)c1)C12CC3CC(CC(C3)C1)C2	·	·	·	·	·	40	·	·
CN(C)CCNC(=O)C12CC3(C)CC(C)(CC(C)(C3)C1)C2	16	14	3.3*	-0.94	·	·	?	-70
Cc1ccccc1S(=O)(=O)Cc1ccc(C(=O)N2CCN(c3ccc(F)cc3)CC2)o1	0	-19	3.2*	-0.86	0.61	27	-9.4	-54
CC(=O)Nc1ccc(Nc2nc(C)nc3c2oc2ccccc23)cc1	0	-3	·	·	·	18	·	·
CS(=O)(=O)N(Cc1ccc(C(=O)NCCSCc2ccco2)cc1)c1ccccc1	·	·	·	·	·	-120	·	·
Cc1ccccc1-n1c(SC/C(O)=C(\C#N)c2nc3ccccc3[nH]2)nnc1-c1ccncc1	24	15	3.9*	-0.047	0.76	·	4.6	-4.6
CCOC(=O)C1CCCN(CC(=O)NC2CC2)C1 (centres undefined)	-1	9	-0.44	0.43	-1.6	·	·	·
CCN1CCN(C(c2ccc(OC)cc2)C(O)C(=O)c2c[nH]c3ccccc23)CC1 (centres undefined)	·	·	·	·	·	-56	·	·
Cc1cc(C)n2nc(SCC(=O)N(C)Cc3ccccc3)nc2n1	-1	-13	2.1*	1	·	·	-18	?
COc1ccc(C2/C(=C(/O)c3ccccc3)C(=O)C(=O)N2CC(C)O)c(OC)c1 (centres undefined)	7	-24	0.17	-0.38	-0.79	·	·	·
CCC1CCc2c(sc(NC(=O)CSc3nc(-c4ccco4)cc(C(F)(F)F)n3)c2C#N)C1 (centres undefined)	·	·	·	·	·	56	·	·
Cc1nc2ccc(NC(=O)c3c(-c4ccccc4)noc3C)cc2s1	7	4	4.1*	0.89	-0.34	·	-28	-31
COC(=O)c1ccc(-c2ccco2)n1Cc1nc(-c2ccc(OC)c(OC)c2)oc1C	5	-12	1.8*	0.19	0.9	·	-19	-13
